Source: ChEMBL document CHEMBL4354825, “Design and Synthesis of Basic Selective Estrogen Receptor Degraders for Endocrine Therapy Resistant Breast Cancer” (J Med Chem, 2019)
Active and inactive are the calls of the source. The rule behind the calls is not given here.

Columns and labels:
[1] = Half life in CD-1 mouse plasma at 50 mg/kg, po measured upto 24 hrs by LC-MS/MS analysis; details: in vivo
[2] = Antiproliferative activity against human MCF7:WS8 cells assessed as reduction in cell viability incubated for 5 days by Hoechst 33258 dye based assay; type: functional; details: MCF7:WS8, 120 h
Summary of the method: (§1)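 Cells were seeded at 5000 per well; MCF7:WS8 had been estrogen-stripped for 2 days first. Compounds were serially diluted in DMSO, with 0.01% DMSO as vehicle. The medium was removed on day 5 (MCF7:WS8) or day 7 (MCF7:5C), and cells were lysed by freezing at −80 °C overnight. DNA was measured by Hoechst 33258 fluorescence. Maximum efficacy was normalized to vehicle (0%) and no cells (100%); at least three biological replicates.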

[3] = AUClast in CD-1 mouse plasma at 50 mg/kg, po measured upto 24 hrs by LC-MS/MS analysis; details: in vivo
[4] = AUC extrapolated from the last time point to infinity in CD-1 mouse at 5 mg/kg, iv measured upto 24 hrs by LC-MS/MS analysis; details: in vivo
[5] = target: T1, Estrogen receptor (Homo sapiens) (UniProt P03372); experiment: Inhibition of ERalpha in human MCF7:WS8 cells assessed as increase in degradation of ERalpha incubated for 24 hrs by In-Cell Western assay relative to control; type: cell-based
T1 sequence (whole entry): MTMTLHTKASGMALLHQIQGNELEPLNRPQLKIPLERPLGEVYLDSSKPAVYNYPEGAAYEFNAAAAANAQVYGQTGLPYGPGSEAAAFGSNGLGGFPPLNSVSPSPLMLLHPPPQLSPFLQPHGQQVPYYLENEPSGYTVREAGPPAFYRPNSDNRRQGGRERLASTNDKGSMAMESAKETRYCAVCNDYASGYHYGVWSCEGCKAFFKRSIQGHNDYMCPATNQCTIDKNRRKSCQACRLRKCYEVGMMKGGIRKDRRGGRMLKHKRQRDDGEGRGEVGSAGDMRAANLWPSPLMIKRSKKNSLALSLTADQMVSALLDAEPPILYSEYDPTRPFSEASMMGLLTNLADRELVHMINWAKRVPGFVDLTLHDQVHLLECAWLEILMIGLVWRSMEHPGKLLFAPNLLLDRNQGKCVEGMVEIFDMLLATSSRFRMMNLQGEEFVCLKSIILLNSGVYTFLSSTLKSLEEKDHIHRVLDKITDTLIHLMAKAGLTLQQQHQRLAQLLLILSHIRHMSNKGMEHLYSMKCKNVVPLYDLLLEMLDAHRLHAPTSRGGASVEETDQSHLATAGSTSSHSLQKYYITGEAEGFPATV
Summary of the method: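 MCF7:WS8 cells were estrogen-stripped for 2 days and plated at 2.5 × 10^4 per well. After 48 h they were treated for 24 h. ERα was detected by in-cell western (H10 antibody), with signal normalized to CellTag 700.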

[6] = organism: Homo sapiens; experiment: Cytotoxicity against human MCF7:WS8 3D spheroid cells assessed as reduction in tumor cell viability at 10 nM incubated for 14 days by celltiter-glo 3D cell viability assay
[7] = tested on: T47D; experiment: Cytotoxicity against human T47D 3D spheroid cells harboring D538G mutant assessed as reduction in tumor cell viability at 10 nM incubated for 14 days by celltiter-glo 3D cell viability assay
[8] = AUClast/D in CD-1 mouse at 5 mg/kg, iv measured upto 24 hrs by LC-MS/MS analysis; details: in vivo
[9] = target: T2, Estrogen receptor (Homo sapiens, UniProt P03372); experiment: Inhibition of ERalpha in human MCF7:WS8 cells assessed as increase in degradation of ERalpha incubated for 24 hrs by In-Cell Western assay; type: cell-based
T2 sequence (P03372 whole entry): T1 sequence (whole entry)
Summary of the method: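 MCF7:WS8 cells were estrogen-stripped for 2 days and plated at 2.5 × 10^4 per well. ERα was detected by in-cell western (H10 antibody), with signal normalized to CellTag 700.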

[10] = AUC (0 to infinity) in C57BL/6 mouse at 5 mg/kg, iv measured upto 24 hrs by LC-MS/MS analysis; type: ADME, organism-based; parameters: dose 5 mg/kg, route intravenous, time infinity; details: in vivo
Summary of the method: (§2)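 Full PK run by a contract lab. Dosing was 50 mg/kg p.o. in water and 10% SBE-β-CD/PEG-400 (9:1 v/v), and 5 mg/kg i.v. Sampling at 0.25, 0.5, 1, 2, 4, 8 and 24 h (N = 5). Plasma samples were diluted in 50% acetonitrile and quantified by LC-MS/MS against standards serially diluted in 50% acetonitrile. Brain was also sampled after the oral dose.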

[11] = Half life in C57BL/6 mouse at 5 mg/kg, iv measured upto 24 hrs by LC-MS/MS analysis; type: ADME, organism-based; details: in vivo
Summary of the method: as §2

[12] = Tmax in C57BL/6 mouse brain at 50 mg/kg, po measured upto 24 hrs by LC-MS/MS analysis; type: ADME, organism-based; details: in vivo
Summary of the method: as §2

[13] = AUClast in C57BL/6 mouse at 5 mg/kg, iv measured upto 24 hrs by LC-MS/MS analysis; type: ADME, organism-based; parameters: time < 24 hr, dose 5 mg/kg, route intravenous; details: in vivo
Summary of the method: as §2

[14] = tested on: Rattus norvegicus; experiment: Induction of uterotrophic activity in Sprague-Dawley rat assessed as increase in uterine weight at 10 mg/kg, po administered for 3 days and measured after 24 hrs of last dosing by hematoxylin eosin staining based imaging analysis; type: functional, organism-based
Summary of the method: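 Female Sprague-Dawley rats were dosed from day 19 of age once daily for 3 days: 10 mg/kg p.o. in 2% Tween 80/0.5% methylcellulose. EE2 (0.1 mg/kg p.o., peanut oil) was the positive control. Uteri were excised and weighed 24 h after the last dose; one half was fixed in 4% paraformaldehyde for H&E histology.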

[15] = Drug concentration in C57BL/6 mouse brain at 100 mg/kg, po measured after 2 hrs by LC/MS-MS analysis; type: ADME, organism-based; details: read-out: Drug uptake
Summary of the method: (§3)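 PK screen in female C57BL/6 mice (N = 3 per time point). Dosed by gavage at 100 mg/kg in HPβD/PEG-400. Plasma and brain were taken from perfused mice at 30 and 120 min. Quantified by LC-MS/MS in MRM mode, with standard curves in each matrix and a common internal standard. Values are mean and s.d.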

[16] = Drug concentration in C57BL/6 mouse brain at 100 mg/kg, po measured after 0.5 hrs by LC/MS-MS analysis; type: ADME, organism-based; details: read-out: Drug uptake
Summary of the method: as §3

[17] = Antiproliferative activity against human MCF7:5C cells assessed as reduction in cell viability incubated for 7 days by Hoechst 33258 dye based assay relative to control; type: functional; details: 168 h
Summary of the method: as §1

[18] = Tmax in CD-1 mouse plasma at 50 mg/kg, po measured upto 24 hrs by LC-MS/MS analysis; details: in vivo
[19] = target: T2, Estrogen receptor; experiment: Antagonist activity at ERalpha in human MCF7:WS8 cells incubated for 18 hrs by dual luciferase reporter gene assay relative to control; type: cell-based
Summary of the method: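 MCF7:WS8 cells were estrogen-deprived for 3 days (phenol red-free RPMI, stripped FBS), then plated and grown 24 h. They were co-transfected for 6 h with a 3×vitellogenin ERE-firefly luciferase plasmid and a pRL-TK Renilla plasmid. Compounds were given in competition with 1 nM E2 for 18 h, then dual luciferase was read.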

With `Cc1cc(F)cc(C)c1C(=O)c1sc2cc(O)ccc2c1Oc1ccc(OC2CN(CCCF)C2)cc1` as the compound, how does the t1/2 [1] read?
The t1/2 was 4.48 h.

And the IC50 [2]?
The IC50 was 0.55 nM.

What about the AUClast [3] of the same compound?
Its AUClast is 1678 ng·h/mL.

And the “%AUCextra” value [4]?
The value was 1.52%.

What about the Efficacy [5] of the same compound?
Its Efficacy is 92%.

And the Activity [6]?
Its Activity is “Active”.

And the Activity [7]?
Its Activity is “Active”.

What about the AUClast/dose [8] of the same compound?
Its AUClast/dose is 153 ng·h/mL.

What about the IC50 [9] of the same compound?
Its IC50 is 1.02 nM.

And the AUC [10]?
The AUC was 778 ng·h/mL.

And the t1/2 [11]?
Its t1/2 is 1.68 h.

And the Tmax [12]?
The Tmax was 1 h.

And the AUClast [13]?
The AUClast was 766 ng·h/mL.

What about the Activity [14] of the same compound?
Its Activity is “inactive”.

What about the concentration at 2 h [15] of the same compound?
The concentration at 2 h was 1250 nM.

And the concentration at 0.5 h [16]?
The concentration at 0.5 h was 1630 nM.

And the Emax [17]?
Its Emax is 54%.

What about the Tmax [18] of the same compound?
The Tmax was 1 h.

And the IC50 [19]?
The IC50 was 3.1 nM.
